Screening results (PubChem)
RAM network inh – yeast RAM network inhibition; S. cerevisiae dse1pr::URA3 reporter, 5-FOA growth OD615, 2 d; analog-sensitive cbk1-as2 kinase mutant strain; inhibition, % at 50 µM; 190,000 tested, 1.8% active; AID 868;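 active = inhibition above a set limit, 3 SD over mean compound inhibition, cut at about 8.4% in these data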;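 note: 0% = DMSO-only wells with no growth and 100% = 10 µM 1-NA-PP1 full growth; inhibition rescues growth on 5-FOA so higher OD means more RAM inhibition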
Yeast lifespan up – yeast lifespan extension | S. cerevisiae growth with nicotinamide, OD615; deaD strain in restrictive glucose medium | inhibition of the nicotinamide effect, % at 10 µM | 130,000 tested, 0.68% active | AID 775;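 active = inhibition above a set limit, placed 3 SD over the median of all compounds, cut at about 26% in these data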;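 note: 0% = nicotinamide-treated wells and 100% = cells grown without nicotinamide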
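Assay system: DeaD-strain S. cerevisiae. Medium: CSMM-D glucose medium, restrictive. Reagent: nicotinamide, 1.5 mM, co-present with compound. Compound: 10 µM single point, 0.25% DMSO. Schedule: culture preincubation 4 h, compound exposure 48 h, both 30 °C. Detection: absorbance at 615 nm.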
BB579 growth dn – reduces growth of yeast BB579 in restrictive medium; S. cerevisiae BB579 growth, OD615, 48 h; inhibition, % at 10 µM; 140,000 tested, 0.51% active; AID 804;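 active = inhibition above a set limit, 3 SD over the mean compound inhibition, cut at about 44% in these data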
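Test system: S. cerevisiae DeaD strain BB579 yeast; Medium: restrictive CSMM-D medium; Compound: one dose, 10 µM compound with 0.25% DMSO; Incubation: 4 h cell preincubation, 48 h compound exposure, 30 °C humidified; Signal: OD at 615 nm; Benchmarks: amphotericin B at 10 µg/mL as positive control.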
sdo1 growth – compounds rescuing growth of sdo1-depleted yeast, bone marrow failure model. S. cerevisiae sdo1-depleted JHY4D growth rescue, OD600 30 h; active compounds read high; pdr5 snq2 efflux-pump mutant strain. z-score at 10 µM. AID 817. 140,000 tested, 0.21% active;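 active = z-score above 3 at both the 24 hr and the 30 hr optical density reads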;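 note: z-score against mean and SD of all compound wells on the same plate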
An asterisk follows results filed as active; . = no result given. In the library only some 2.7% were active in any assay of this set; here they are far more common.

SMILES	RAM network inh	Yeast lifespan up	BB579 growth dn	sdo1 growth
COc1ccc(-c2[nH]ncc2CNCC(C)(C)N2CCOCC2)cc1F	1	.	.	.
O=C(CC(=O)c1ccccc1O)c1ccc(F)cc1	3	-18	53*	-2.7
COc1cc2nc(C3CCC3)n(NC(=O)COc3ccccc3)c(=O)c2cc1OC	2	53*	8	-0.06
CC1CCc2c(sc(Nc3nc4c(F)cccc4s3)c2C(N)=O)C1 (stereo not drawn)	1	-4	-14	-0.41
O=C(Nc1ccccc1N1CCOCC1)C1(c2ccc(Cl)cc2)CCC1	9.2*	.	.	.
COC(=O)c1c(NC(=O)CN2CCCc3ccccc32)sc(C)c1C	3	-2	-21	-0.28
c1ccc(C2=Nn3c(nnc3-c3ccco3)SC2)cc1	9.3*	.	.	.
O=c1cc(-c2ccccc2)nc(SCc2ccccc2F)[nH]1	9.3*	.	.	.
C=CCNC1=C(Cl)C(=O)N(c2ccccc2Cl)C1=O	8.9*	5	-82	0.31
COCCCN1C(=O)C(=O)/C(=C(/O)c2ccccc2)C1c1ccc2c(c1)OCO2 (stereo not drawn)	9.7*	4	-64	0.01
CCc1cc[n+](-c2nc([O-])sc2C=O)cc1	1	-14	-21	-0.56
C#Cc1ccc([C@H]2C=C(C(=O)NC3CC3)O[C@@H](OCC)[C@@H]2CCCO)cc1	0	.	.	.
N#Cc1cccc(NCC(=O)Nc2ccc3c(c2)OCCO3)c1	2	.	.	.
C/C(=N/NC(=O)c1ccc(C)nc1)c1ccc2c(c1)CCCC2	0	.	.	.
Cn1c2ccccc2c(=O)c2c(=O)n(C3CCCCCC3)c(C3CCCCC3)nc21	1	26*	-9	-0.2
CS(=O)(=O)n1nc(-c2ccc(Cl)cc2)nc1N	3	.	.	.
COc1cccc(/C=C/C(=O)OCC(=O)Nc2ccc(S(=O)(=O)N3CCCC3)cc2)c1	9.8*	-2	-35	0.15
CCN(CC)S(=O)(=O)c1ccc(OC)c(NC(=O)CSc2cc(Cl)ccc2Cl)c1	9.2*	4	-35	-0.36
Cc1ccc2nc(C)c(C(=O)NN=C3CCCCCC3)n2c1	0	.	.	.
CCCc1nn(C)c(C(=O)Nc2ccc(Cl)cc2)c1Cl	3	0	-7	-0.82
C=CCNC(=O)/C(C#N)=C/c1ccccc1OCc1ccc(C(=O)OC)cc1	7	35*	-52	-0.92
CCN(CC)C(=O)Cn1cc(C(=O)C2CC2)c2ccccc21	1	.	.	.
O=C(CSc1nc(-c2ccco2)cc(C(F)(F)F)n1)Nc1ccc2c(c1)CCC2	8.5*	-18	-24	-1.2
Cn1c(C(C#N)/C(=N\S(=O)(=O)c2cccs2)c2ccccc2)nc2ccccc21 (stereo not drawn)	9.6*	0	-76	-0.44
O=c1c2sc(-c3ccccc3)cc2nc2n1CCC2	5	.	83*	-2.4
SMILES	RAM network inh	Yeast lifespan up	BB579 growth dn	sdo1 growth
CCOc1ccccc1N=C1SC(CC(=O)Nc2ccc(OC)cc2OC)C(=O)N1CCC1=CCCCC1 (stereo not drawn)	3	-4	-11	1.2
O=C1NN(c2ccc(F)cc2)C(=O)/C1=C\C=C\c1ccco1	4	32*	-14	0.7
CCCCCCCCCCn1c2c(c(=N)c3c1CCC3)CCC2	-2	-29	99*	-2.3
Brc1ccccc1-c1nnc(SCc2nc3ccccc3s2)o1	8.6*	-4	1	-1.4
Cc1ccc(C(=O)O/N=C(\N)c2cccc([N+](=O)[O-])c2)cc1	4	-22	10	-1.7
Cc1c(Cl)ccc2c1NC(=O)[C@]21N[C@@H](Cc2ccccc2)[C@H]2C(=O)N(c3ccc(F)cc3)C(=O)[C@H]21	8.5*	6	-78	-0.76
O=C(Nc1cccc(C(F)(F)F)c1)C(Sc1cccc[n+]1[O-])c1ccccc1 (stereo not drawn)	0	3	59*	0.63
O=C(CS(=O)Cc1ccccc1Cl)Nc1ccccc1Cl (stereo not drawn)	0	.	.	.
CN1C(=O)S/C(=C\c2ccc(-n3cncn3)cc2)C1=O	0	.	.	.
C/C(=N\Nc1ccc([N+](=O)[O-])cc1[N+](=O)[O-])C(C)C(C)C (stereo not drawn)	9.6*	.	.	.
N#Cc1ccc(-c2ccccc2)nc1Sc1ccc(F)cc1	6	4	-58	0.7
COc1nc(-c2ccccc2)ccc1-c1noc(-c2ccccc2)n1	11*	1	-47	-0.82
